The record followed here is the EternaBench riboswitch data.

As a reminder, the apparent Kd is the concentration giving half-maximal binding under the conditions of the assay.

The subject of this data set is MS2 coat protein. Nature of the data set: apparent Kd, MS2 coat protein; higher = weaker binding; RNA-MaP array; FMN 200 µM where present. The method in brief: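 The apparent Kd is the median of filtered binding-curve fits, one per cluster, to green signal normalised to red-channel RNA signal and control-cluster median Fmax. The clusters were on Illumina sequencing chips, and stalled E. coli RNA polymerase had transcribed the designs on them. Titration used SNAP-549-labelled MS2 coat protein from 0.7 or 1.5 nM, doubling to 3 µM, without and then with constant ligand, in 100 mM Tris-HCl pH 7.5, 80 mM KCl, 4 mM MgCl2, BSA, DTT, yeast tRNA and Tween-20.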

Setting [1] is: designed as: ON switch for flavin mononucleotide, no ligand.
The mark [2] stands for this setting: ligand present: flavin mononucleotide, designed as: ON switch for flavin mononucleotide.
Where [3] appears, read: designed as: OFF switch for flavin mononucleotide, no ligand.
The mark [4] stands for this setting: ligand present: flavin mononucleotide, designed as: OFF switch for flavin mononucleotide.

Take “UGUAUGUAGGAGAAGGAGGACUUCAUGAGGAUCACCCAUGUGUUAGGACUUAGGAUAUCUGACGACAUGAGGAUCACCCAUGUG”: the “apparent Kd” value runs as follows: under setting [1], 537 nM; under setting [2], 355 nM.
For the sequence “AAUUAACAUGAGGAUCACCCAUGUGAGGAUAUGGUAUUAUUUGGACAGUUAUGAUCUACCAGAAGGCACAUAUA”, the “apparent Kd” value is, setting by setting: under setting [3], 39 nM; under setting [4], 65.1 nM.
The corresponding values for “AGCUAGUCAGGAUAUACAAACAUGUCAAAAGACGUGAAGGGACAUGAGGAUCACCCAUGUAGAAGGGACUAGCA” are 66.2 nM and 379 nM.
The corresponding values for “AAGCAGGUAAUAAAGUAGAAAUACAUGAGGAUCACCCAUGUAUAGGAUAUCGUCAGGAAUACUGACGAGAAGGAUACAUCCUGC” are 15.3 nM and 18.6 nM.
In the same order, the values of “AACAGGACAGGAUAUACAUGAGGAUCACCCAUGUGAGAAUUAAGUAGAUUGCCACAGAGUAGAAGGGUCCUGGA” are 66.6 nM and 91.2 nM.
Take “AAAAGACAUGAGGAUCACCCAUGUCAAGACGUAGGAGGAUAUGUCGUGAAAAAAGACUUGACAGAAGGCCUGUGUC”: the “apparent Kd” value under setting [1] worked out at 18.7 nM and the “apparent Kd” value under setting [2] was 15.4 nM.
As for “CGCUCAGAGAACGAUACGAAUAGACAUGAGGAUCACCCAUGUAGAAGGACAACGGAAUAAACGUUGUAGGAUAUACAUUUAGUG”, the “apparent Kd” value under setting [3] was found to be 34.3 nM and the “apparent Kd” value under setting [4] worked out at 90.4 nM.
In the same order, the values of “CUUUAGCUAGGAUAUACAUGAGGAUCACCCAUGUUAGCGGCCAAUUGGACCGCGGGUUGUAGAAGGAGCAUUAA” are 37.5 nM and 50.3 nM.
The corresponding values for “GCAUGCAAGUAGAAGGACGGAUAUUUUGAAAACGUAGGAUAUACAGAAUCAUAUCCACAAGGUAACAUGAGGAUCACCCAUGUA” are 10.5 nM and 9.58 nM.
The corresponding values for “UUAUUUAGGUAGGAUAUCGAUACUAAUUACUAUCGAGAAGGGUCUACAUGAGGAUCACCCAUGUUAGCAUGUUU” are 27.2 nM and 25.5 nM.
Regarding “GCCUCAGAAUUAAUUGUGAGAGGCAGAAGGCUAUAUCUCGUGGUAAACAUGAGGAUCACCCAUGUAGAGGAUAUGCUAUUACAG”, the “apparent Kd” value came to 8.25 nM under setting [3] and 9.99 nM under setting [4].
In the same order, the values of “UAAUUGUGAGGAUAUUCGUAGUUCACGGAGACGUGAAUUACGGAGAAGGCACAUGAGGAUCACCCAUGUUCCUU” are 17.8 nM and 84.8 nM.
In the same order, the values of “GGUCCACAUGAGGAUCACCCAUGUUAGGAUAUCUCGUCCGAGCAGUUAUGGGCCGGGCAGAGAAGGAAUGUGAA” are 30.3 nM and 26.6 nM.
In the case of “UUGCCUCAGAACAUGAGGAUCACCCAUGUGCUGCGGGCAACGUAGGAUAUGAUGGUUUGAUACCAUCAGAAGGAUGAUGGUACC”, the “apparent Kd” value runs as follows: under setting [1], 5.4 nM; under setting [2], 5.21 nM.
Consider “ACUGACAUGAGGAUCACCCAUGUCUUGAAUAGGUCAAAUUCACAGGAUAUGCGCUAGGACAGGGUGCAGAAGGGUGAUGCAAUG”, for which the “apparent Kd” value is, setting by setting: under setting [1], 45.4 nM; under setting [2], 12.1 nM.
Regarding “CACCGUUAGCGAGGAUAUCGUACAUGAGGAUCACCCAUGUAAUAAAUGAGAAUUUCGGAUGUAUGCGAGAAGGCGCAAAUCGGC”, the “apparent Kd” value runs as follows: under setting [3], 59 nM; under setting [4], 43.4 nM.
On to “GGCUAGUCAGGAUAUACGAACAUGUCGCCAGAUGUCAAGGUACAUGAGGAUCACCCAUGUAGAAGGGACUAGCC”, for which the “apparent Kd” value is, setting by setting: under setting [3], 42.7 nM; under setting [4], 168 nM.
In the same order, the values of “CCGUUGGGCUAGAAGGCUCCGGGAGGACCGCGGAGAGGAUAUAGCACAUGAGGAUCACCCAUGUGGUAUGACCUUAUGUAUUCA” are 33.6 nM and 65.1 nM.
The corresponding values for “UAGAAGUCAGGAUAUCCAGCUCGUCACUUGCGUGAUGAGUUGGAGAAGGGACAUGAGGAUCACCCAUGUAAAGG” are 152 nM and 242 nM.
The corresponding values for “CUGAUGUUAGGAUAUCAGGUUGUGCGCGAAGGCGGGCGGCAUGAGAAGGAACAUGAGGAUCACCCAUGUGACGA” are 29.4 nM and 85 nM.
